Measurements collected from several papers.
Target: Serine/threonine-protein kinase LATS1 (LATS1, Homo sapiens, UniProt O95835)
One construct used (O95835 1-1130): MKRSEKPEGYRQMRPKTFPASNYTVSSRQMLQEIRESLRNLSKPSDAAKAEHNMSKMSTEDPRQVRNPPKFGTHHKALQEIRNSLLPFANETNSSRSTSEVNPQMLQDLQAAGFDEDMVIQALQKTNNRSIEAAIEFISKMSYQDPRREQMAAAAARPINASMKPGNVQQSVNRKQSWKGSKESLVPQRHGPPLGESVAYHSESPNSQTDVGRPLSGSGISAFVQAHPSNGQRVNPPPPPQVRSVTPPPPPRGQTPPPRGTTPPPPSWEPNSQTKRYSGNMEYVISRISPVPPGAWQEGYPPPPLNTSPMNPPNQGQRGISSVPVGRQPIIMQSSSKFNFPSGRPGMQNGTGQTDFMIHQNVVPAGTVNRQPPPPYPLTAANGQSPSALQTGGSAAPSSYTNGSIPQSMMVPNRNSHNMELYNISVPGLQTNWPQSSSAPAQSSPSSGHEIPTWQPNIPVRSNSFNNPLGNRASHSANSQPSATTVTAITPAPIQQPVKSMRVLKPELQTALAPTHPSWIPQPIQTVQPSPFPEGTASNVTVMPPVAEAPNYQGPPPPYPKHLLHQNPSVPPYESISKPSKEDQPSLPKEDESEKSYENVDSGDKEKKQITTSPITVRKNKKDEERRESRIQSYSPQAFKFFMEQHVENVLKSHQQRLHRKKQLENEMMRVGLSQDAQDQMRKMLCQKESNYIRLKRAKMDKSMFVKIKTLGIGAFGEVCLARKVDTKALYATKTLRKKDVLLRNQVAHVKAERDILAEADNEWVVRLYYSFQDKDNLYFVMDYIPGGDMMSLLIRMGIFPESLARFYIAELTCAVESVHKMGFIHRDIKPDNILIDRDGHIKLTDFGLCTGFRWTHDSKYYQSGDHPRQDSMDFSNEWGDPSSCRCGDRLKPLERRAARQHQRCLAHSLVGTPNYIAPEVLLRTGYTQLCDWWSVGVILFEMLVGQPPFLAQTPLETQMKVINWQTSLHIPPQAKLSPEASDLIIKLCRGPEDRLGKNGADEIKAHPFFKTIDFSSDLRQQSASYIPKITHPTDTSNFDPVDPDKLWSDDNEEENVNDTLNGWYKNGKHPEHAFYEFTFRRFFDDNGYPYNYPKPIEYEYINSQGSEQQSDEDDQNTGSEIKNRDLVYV

CC1CCCN1c1nccc(-c2cnn3ncccc23)n1 (stereo not shown) — remaining binding (binding; 1 µM): 100%
Nc1ncnc2occ(-c3ccc(NC(=O)Nc4cc(C(F)(F)F)ccc4F)cc3)c12 — remaining signal (cell-free assay, inhibitor; 20 µM): 33%
Cn1cnc(Br)c1C1=CN(c2ncnc3[nH]cnc23)CCS1 — inhibition (enzyme activity, inhibitor, radiometric; 50 nM): 51.5%
O=C(Nc1cnn(-c2csc(C(=O)NC3COC3)c2)c1)Nc1ccccc1Cl — remaining activity (enzyme activity, inhibitor; 5 µM): 106%
CN1CCN(c2cnc3c(C4CCN(C(=O)c5ccc(OC(F)(F)F)cc5N)CC4)ncnc3c2)CC1 — remaining binding (cell-free assay, competition with immobilised ligand; 1 µM): 81%
Cc1ccc(C(=O)Nc2ccc(CN3CCN(C)CC3)c(C(F)(F)F)c2)cc1C#Cc1cnc2cccnn12 — remaining activity (enzyme activity, inhibitor; 23.5 nM): 93%
COc1cccc2c(NCc3ccccc3)nc(-n3c(N)nc4ccccc43)nc12 — inhibition (target engagement in cells, inhibitor, chemoproteomics; 20 mM): -30.5%
COc1cc(-c2cc(-c3ccc(N4CCNCC4)cc3)cnc2C)cc(OC)c1OC — inhibition (enzyme activity, inhibitor; 1 µM): 7%
Cc1sc(C(=O)NC2COC2)cc1-n1cc(NC(=O)Nc2c(F)cccc2Cl)cn1 — remaining activity (enzyme activity, inhibitor; 10 µM): 97.2%
CC(=O)N1CCC(c2ccc(C(=O)NC(=N)N)cc2C(F)(F)F)CC1 — remaining binding (cell-free assay, competition with immobilised ligand; 1 µM): 72%
CC(C)(O)[C@H]1CC[C@H](Nc2ccc3ncc(-c4cccc(C(F)(F)F)c4)n3n2)CC1 — remaining activity (enzyme activity, inhibitor; 1 µM): 96.1%
O=C(NC[C@@H]1[C@H]2CN(C(=O)OCc3cc(C(F)(F)F)cc(C(F)(F)F)c3)C[C@@H]12)c1ccc2[nH]nnc2c1 — remaining binding (cell-free assay, competition with immobilised ligand; 1 µM): 96%
CCCCNc1ncc2c(-c3ccc(F)cc3)nn(C[C@H]3CC[C@H](N)CC3)c2n1 — inhibition (target engagement in cells, inhibitor, chemoproteomics; 20 mM): 7.3%
